Results: publication PMC11842550 (Scientific Reports, 2025)
“Also recorded” adds a separate entry of the source. Like-named read-outs stand apart in the source and are kept apart here. Bridges are numbered along the chain shown (N, C = ends). Where no end group is shown, it is not given here.

Assays:
Borrelia [1] = experiment: Dot blot binding of individual phage clones to Borrelia; set-up: species or system Borrelia garinii (strain SKT-7.1); details: spirochetes fixed on PVDF membrane, anti-M13 antibody
Summary of the method: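 2 µl Borrelia (PBS, OD600 1.2) are spotted on activated PVDF, air-dried, fixed with 4% paraformaldehyde for 10 min, dried overnight and blocked for 1 h. Individual phage clones from the third panning (10^11) are added for 1 h with shaking. After PBS-0.05% Tween washes, anti-M13 pIII mAb (1:1000) then IRDye […] anti-mouse (1:15000) are applied, 1 h each. Read at 800 nm. No-phage negative control.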

[2] = system: spirochetal form of Borrelia; assay type: cell-based, Borrelia garinii (strain SKT-7.1); details: 5 days, 33 °C; for viability of Borrelia (spirochetal form): peptide 1.67 µM, triplicate; for inhibition of the spiral form of Borrelia: 0.41 µM
Summary of the method: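 Early-log Borrelia (BSK-II with 6% rabbit serum, 33 °C, about 2 weeks) are counted by flow cytometry. 2 × 10^3 cells go into 200 µl fresh BSK-II with test peptide at 6.67, 3.33, 1.67 or 0 µM, 33 °C for 5 days, then are recounted by flow cytometry. Percent inhibition is relative to 0 µM. Follow-up runs use 0.83, 0.41, 0.20 and 0.10 µM. Doxycycline (50 µM–5 nM) is the positive control.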

cystic form of Borrelia = experiment: Inhibition of conversion of cystic form into spirochetal form; assay type: cell-based, Borrelia garinii (strain SKT-7.1); details: for recovery of cystic Borrelia and transformation into the spirochetal form: peptides 1.66 µM for 16 h
Summary of the method: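 Cysts formed by 1:1 dilution of early-log culture in serum-free BSK-II, 2 weeks at 15 °C. 2 × 10^3 cysts exposed 16 h to test compound (two-fold series, 3.33–0.05 µM) in serum-free BSK-II, then pelleted and compound removed. Regrown 15 days at 33 °C in serum-containing BSK-II. Counted by flow cytometry; % inhibition vs PBS control; doxycycline 50 nM control.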

[3] = system: brain microvascular endothelial cells (BMECs); experiment: Cell-ELISA binding to endothelial cells; details: 2 µg peptide, fixed BMEC monolayer, triplicate
Summary of the method: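 BMEC monolayers in 96 wells are washed with PBS and fixed in 4% paraformaldehyde for 10 min, then blocked. They are incubated with 2 µg His-tagged test peptide and washed with PBS-T. Bound peptide is detected with HisProbe-HRP (1:1000, 1 h, room temperature) and TMB (25 min), stopped with 2 M H2SO4, read at 450 nm. Triplicates. Negative controls omit cells or peptide.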

Borrelia [4] = experiment: ELISA binding of Bor peptides to Borrelia; set-up: species or system Borrelia garinii (strain SKT-7.1); details: for affinity to spirochetal form, cystic form and trypsin-shaved Borrelia (ELISA): 2 µg/well
Summary of the method: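 Paraformaldehyde-fixed early-log Borrelia in microtiter wells are incubated 1 h with His-tagged test peptide, 2 µg/well for screening. Two-fold dilutions from 2.6 µM to 86 nM are used for concentration dependence, with the peptide-omitted background subtracted. Detection: five PBS-T washes, HisProbe-HRP (1:1000, 0.5% BSA, 1 h, room temperature), TMB 25 min, 2 M H2SO4 stop, 450 nm. Triplicates. Negative controls omit Borrelia or peptide.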

HEK293T cells = experiment: Cell toxicity, XTT assay; assay type: cell-based; details: 3.33 µM, 24 h, six replicates
Summary of the method: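 HEK293T cells are grown in high-glucose DMEM with 2 mM L-glutamine and 5% FBS (37 °C, 5% CO2) to 70% confluence. They get test peptide at 3.33 or 0 µM for 24 h. XTT reagent is added for 3 h and read at 450 nm. Controls are PBS (negative) and 0.1% Triton X. Six replicates. Metabolic activity is blank-subtracted sample ×100 over blank-subtracted PBS control.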

[5] = system: BBB model (BMECs, cell line D3); assay type: in vitro ADME; details: 1 µg/ml Cy5.5 labelled, luminal to abluminal
Summary of the method: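 D3 BMECs (5 × 10^5) are seeded on collagen-I-coated transwell inserts (1 µm pores) in complete endothelial medium. Barrier is confirmed by TEER and dextran. Cy5.5-NHS-labelled truncated OspA fragments (beta sheets 10–11 or 12–16), angiopep-2-Cy5.5 or CF770 dextran go luminally at 1 µg/ml, 37 °C. Abluminal fluorescence (650/705 nm; 770/797 nm) is read at 1, 2 and 3 h and converted by standard curves.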

[6] = system: spirochetal form of Borrelia as well as biofilm; details: compared to antibiotics; cited from earlier work
bacterial cell wall = details: cited from earlier work

ACHNETQKMCGGGS (disulfide 2-10 (inferred)) [Ph.Bor-9]
binding of phage clone to Borrelia in dot blot (Borrelia [1]): best binders

ACPRGIGLQCGGGS (disulfide 2-10 (inferred)) [Ph.Bor-26]
binding of phage clone to Borrelia in dot blot (Borrelia [1]): best binders

ACGYSSFNRCGGGS (disulfide 2-10 (inferred)) [Ph.Bor-16]
binding of phage clone to Borrelia in dot blot (Borrelia [1]): best binders

MRGSHHHHHHGSNEKGETSEKTIVRANGTRLEYTDIKSDGIEGRVDGGGGSDDDDKMACPRGIGLQCGGGS (disulfide 59-67 (inferred)) [Bor-26]
viability of Borrelia (spirochetal form) [2]: < 50% | recovery of cystic Borrelia and transformation into the spirochetal form (cystic form of Borrelia): significantly reduced | binding to brain microvascular endothelial cells (cell-ELISA) [3]: bind endothelial cells

ACRGATPMSCGGGS (disulfide 2-10 (inferred)) [Ph.Bor-8]
binding of phage clone to Borrelia in dot blot (Borrelia [1]): best binders

MRGSHHHHHHGSNEKGETSEKTIVRANGTRLEYTDIKSDGIEGRVDGGGGSDDDDKMACGYSSFNRCGGGS (disulfide 59-67 (inferred)) [Bor-16]
viability of Borrelia (spirochetal form) [2]: < 50% | recovery of cystic Borrelia and transformation into the spirochetal form (cystic form of Borrelia): significantly reduced | binding to brain microvascular endothelial cells (cell-ELISA) [3]: bind endothelial cells

C[C@H]1c2cccc(O)c2C(=O)C2=C(O)[C@]3(O)C(=O)C(C(N)=O)=C(O)[C@@H](N(C)C)[C@@H]3[C@@H](O)[C@@H]21 [doxycycline, reference compound]
inhibition of transformation and recovery of cysts into the spirochetal form (cystic form of Borrelia; 0.05 µM for 16 h): did not inhibit

ACNVRTCHDCGGGS (disulfide (positions not given here)) [Ph.Bor-24]
binding of phage clone to Borrelia in dot blot (Borrelia [1]): best binders

MRGSHHHHHHGSNEKGETSEKTIVRANGTRLEYTDIKSDGIEGRVDGGGGSDDDDKMACQPRNLNNCGGGS (disulfide 59-67 (inferred)) [Bor-18]
inhibition of the spiral form of Borrelia [2]: more than 50% | viability of Borrelia (spirochetal form) [2]: < 50% | affinity to spirochetal form, cystic form and trypsin-shaved Borrelia (ELISA) (Borrelia [4]): showed affinity for all three forms | Absorbance450 in ELISA, binding to Borrelia (Borrelia [4]; peptide 0.08 µM, early log phase Borrelia, negative control subtracted): 0.8 | binding to Borrelia in ELISA compared with other peptides (Borrelia [4]; peptide 0.16 µM, early log phase Borrelia): significantly higher; also recorded: showed binding affinity | binding to brain microvascular endothelial cells (cell-ELISA) [3]: bind endothelial cells

ACTPSFSKICGGGS (disulfide 2-10 (inferred)) [Ph.Bor-11]
binding of phage clone to Borrelia in dot blot (Borrelia [1]): best binders

ACHNTPHHLCGGGS (disulfide 2-10 (inferred)) [Ph.Bor-23]
binding of phage clone to Borrelia in dot blot (Borrelia [1]): best binders

NEKGETSEKTIVRANGTRLEYTDIKSDG [O-BBB]
borreliacidal effect on spirochetal form ([2]; 6.67 µM): no borreliacidal effect | affinity to Borrelia (ELISA) (Borrelia [4]; 2 µg peptide per well, fixed Borrelia, HisProbe-HRP, 450 nm, triplicate): no affinity for Borrelia | effect on cell metabolic activity (XTT) (HEK293T cells): no adverse effects | binding to brain microvascular endothelial cells (cell-ELISA) [3]: bind endothelial cells | crossing of BBB model compared with angiopep-2 ([5]; 2nd hr): comparable to that of angiopep-2 | crossing of BBB model compared with angiopep-2 ([5]; 3rd hr): significantly higher than that of angiopep-2

ACLKLGEKWCGGGS (disulfide 2-10 (inferred)) [Ph.Bor-1]
binding of phage clone to Borrelia in dot blot (Borrelia [1]): best binders

ACHNTSARVCGGGS (disulfide 2-10 (inferred)) [Ph.Bor-29]
binding of phage clone to Borrelia in dot blot (Borrelia [1]): best binders

ACQPRNLNNCGGGS (disulfide 2-10 (inferred)) [Ph.Bor-18]
binding of phage clone to Borrelia in dot blot (Borrelia [1]): best binders

MRGSHHHHHHGSNEKGETSEKTIVRANGTRLEYTDIKSDGIEGRVDGGGGSDDDDKMACTPSFSKICGGGS (disulfide 59-67 (inferred)) [Bor-11]
inhibition of the spiral form of Borrelia [2]: more than 50% | viability of Borrelia (spirochetal form) [2]: < 50% | growth inhibition of cystic form (cystic form of Borrelia; 0.41 µM, 16 h exposure, t-test p < 0.05): inhibiting growth significantly | recovery of cystic Borrelia and transformation into the spirochetal form (cystic form of Borrelia): significantly reduced | affinity to spirochetal form, cystic form and trypsin-shaved Borrelia (ELISA) (Borrelia [4]): showed affinity for all three forms | effect on cell metabolic activity (XTT) (HEK293T cells): no adverse effects | binding to brain microvascular endothelial cells (cell-ELISA) [3]: bind endothelial cells

melittin
effect on the spirochetal form of Borrelia as well as biofilm [6]: significant effect | time to destabilise the bacterial cell wall (bacterial cell wall): roughly 75 min
